Results taken from ChEMBL document CHEMBL1143127 (Bioorg Med Chem, 2008).
Calls of active or inactive are those of the source. No cut-off for these calls is given here.

B1: 17-beta-hydroxysteroid dehydrogenase type 1 (Homo sapiens), P14061 (protein)
chain: MARTVVLITGCSSGIGLHLAVRLASDPSQSFKVYATLRDLKTQGRLWEAARALACPPGSLETLQLDVRDSKSVAAARERVTEGRVDVLVCNAGLGLLGPLEALGEDAVASVLDVNVVGTVRMLQAFLPDMKRRGSGRVLVTGSVGGLMGLPFNDVYCASKFALEGLCESLAVLLLPFGVHLSLIECGPVHTAFMEKVLGSPEEVLDRTDIHTFHRFYQYLAHSKQVFREAAQNPEEVAEVFLTALRAPKPTLRYFTTERFLPLLRMRLDDPSGSNYVTAMHREVFGDVPAKAEAGAEAGGGAGPGAEDEAGRGAVGDPELGDPPAAPQ

What was measured:
[1] = target: T1, 17-beta-hydroxysteroid dehydrogenase type 1 (Homo sapiens, UniProt P14061); assay: Inhibition of 17beta-HSD1 in human T47D cells assessed as inhibition of transformation of [14C]-estrone into [14C]estrogen; assay type: cell-based
T1 sequence (P14061 whole entry): B1 chain

T47D [2] = assay: Antiproliferative activity against estrogen receptor positive human T47D cells at 0.1 uM after 8 days relative to control; assay type: functional, cell-based
Summary of the method: (§1)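 Estrogen-starved cells, resuspended in phenol red-free medium (RPMI for T-47D, DME-F12 for MCF-7) with insulin (50 ng/mL) and 5% dextran-coated charcoal-treated FBS, seeded 3000 cells/well. After 48 h medium replaced with compound dilutions (0.01, 0.1, 1 μM), renewed every 2 days for 8 days. Growth read by CellTiter 96 Aqueous assay; control = 100%; triplicate, mean ± SEM.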

T47D [3] = assay: Antiproliferative activity against estrogen receptor positive human T47D cells at 1 uM after 8 days relative to control; assay type: functional; summary of the method: as §1
MCF7 [4] = assay: Antiproliferative activity against estrogen receptor positive human MCF7 cells at 0.1 uM after 8 days relative to control; assay type: functional; summary of the method: as §1
T47D [5] = assay: Antiproliferative activity against estrogen receptor positive human T47D cells at 0.01 uM after 8 days relative to control; assay type: functional, cell-based; summary of the method: as §1
MCF7 [6] = assay: Reversal of estrogen-induced proliferation in estrogen-sensitive human MCF7 cells at 0.5 uM after 8 days relative to control; assay type: functional, cell-based
Summary of the method: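 Antiestrogenic test: MCF-7 cells plated in phenol red-free DME-F12 with charcoal-stripped FBS; two days later incubated 8 days with E₂ (0.1 nM) plus compound (0.5 μM), pure antiestrogen EM-139 (0.5 μM) as reference, medium changed every second day. CellTiter 96 Aqueous read-out; triplicate, mean ± SEM.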

[7] = target: T2, 17-beta-hydroxysteroid dehydrogenase type 2 (Homo sapiens) (UniProt P37059); assay: Inhibition of 17beta-HSD2 over-expressed in HEK293 cells assessed as inhibition of transformation of [14C]-estrogen into [14C]-estrone at 10 uM; assay type: cell-based
T2 sequence (whole entry): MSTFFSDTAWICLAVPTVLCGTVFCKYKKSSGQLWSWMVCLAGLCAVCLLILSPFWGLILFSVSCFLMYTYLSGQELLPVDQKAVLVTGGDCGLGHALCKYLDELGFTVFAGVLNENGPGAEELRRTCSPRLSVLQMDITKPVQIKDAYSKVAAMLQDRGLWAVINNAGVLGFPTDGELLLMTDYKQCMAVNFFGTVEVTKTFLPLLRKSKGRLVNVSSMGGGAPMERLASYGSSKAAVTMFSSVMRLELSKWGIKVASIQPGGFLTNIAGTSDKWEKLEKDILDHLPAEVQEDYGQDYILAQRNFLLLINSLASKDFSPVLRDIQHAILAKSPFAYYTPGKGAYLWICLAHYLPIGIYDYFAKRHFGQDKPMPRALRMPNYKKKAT

T47D [8] = assay: Reduction of estrone-induced human T47D cell growth at 0.5 uM after 8 days relative to control; assay type: functional; design: scale not given: the % may be the effect or the level left
Summary of the method: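 T-47D cells in estrogen-free phenol red-free RPMI with insulin and 5% charcoal-stripped FBS, grown 8 days with E₁ (0.01, 0.1, 1 or 5 nM) plus inhibitor (0.05–1 μM), medium changed every 2 days. Proliferation by CellTiter 96 Aqueous assay; growth without E₁ and inhibitor = 100%. Triplicate, mean ± SEM; Duncan–Kramer test.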

[9] = substrate: C[C@]12CC[C@@H]3c4ccc(O)cc4CC[C@H]3[C@@H]1CC[C@@H]2O
[10] = substrate: C[C@]12CC[C@@H]3c4ccc(O)cc4CC[C@H]3[C@@H]1CCC2=O

Row | Molecule | IC50 [1] [µM] | Activity (T47D [2]) | Activity (T47D [3]) [%] | Activity (MCF7 [4]) [%] | Activity (T47D [5]) | Activity (MCF7 [6]) | further results
1 | C[C@]12CC[C@@H]3c4ccc(O)cc4CC[C@H]3[C@@H]1C[C@H](Cc1cccc(C(N)=O)c1)C2=O | 0.171 | – | – | – | – | – | –
2 | C[C@]12CC[C@@H]3c4ccccc4CC[C@H]3[C@@H]1C[C@H](Cc1cccc(C(N)=O)c1)[C@@H]2O | – | inactive | 47 | 31 | inactive | – | –
3 | COc1cc2c(cc1O)CC[C@@H]1[C@@H]2CC[C@]2(C)[C@@H](O)[C@@H](Cc3cccc(C(N)=O)c3)C[C@@H]12 | – | inactive | 41 | 21 | inactive | – | –
4 | CCCCN(C)C(=O)CCCCCCCCCC[C@@H]1Cc2cc(O)ccc2[C@H]2CC[C@]3(C)[C@@H](O)[C@H](Cl)C[C@H]3[C@H]12 | – | – | – | – | – | Active | –
5 | C[C@]12CC[C@@H]3c4ccc(O)cc4CC[C@H]3[C@@H]1C[C@H](Cc1cccc(C(N)=O)c1)[C@@H]2O | 0.044 | – | – | – | – | inactive | Activity [7]: inactive; Activity (T47D [8]): 62%
6 | B1 | – | – | – | – | – | – | Km [9]: 4.6 µM; Km [10]: 0.03 µM
